Measured values published in the array DNA melting data of Ke et al. (doi:10.1101/2024.01.08.574731).

Columns and labels:
[1] = folding enthalpy; higher = less favourable; fluorescence melt of hairpins on a sequencing array, two-state fit; conditions: sodium 0.088 M
Outline: (§1)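 Two-state fits, bootstrapped, provided melting temperature and folding enthalpy from Cy3 fluorescence normalised to pre-quench Cy3 and to control constructs. Library hairpins with annealed Cy3 and quencher oligos were imaged on a sequenced MiSeq flow cell in 50 mM Na-HEPES pH 8.0, 25 mM NaCl, at 2.5 °C intervals up to 60 °C. Four replicates were combined with inverse-variance weighting. A 9.35 °C upward shift was applied to fitted temperatures to match UV melts.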

[2] = melting temperature; fluorescence melt of hairpins on a sequencing array, two-state fit, raised by 9.35 °C to match UV melts; conditions: sodium 0.088 M
Outline: as §1

Sequence	folding enthalpy [1]	Tm [2]
GTTCCACGAAAGTGCAAC (((.(((....))).)))	-16.9 kcal/mol	33.5 °C
GTTCCACGAAAGTGTAAC (((.(((....))).)))	-26.2 kcal/mol	38.4 °C
GTTCCAGAAATGGAAC ((((((....))))))	-32.2 kcal/mol	53.4 °C
GTTCCAGGAAACTGAAAC (((.(((....))).)))	-19.4 kcal/mol	30.4 °C
GTTCCAGGAAACTGGGAC ((.((((....)))).))	-27.6 kcal/mol	49.3 °C
GTTCCCCCGAAAGGGAAC (((..(((....))))))	-34.7 kcal/mol	51.6 °C
GTTCCCCGAAAGGGAAAC (((.(((....))).)))	-19.3 kcal/mol	46.5 °C
GTTCCCGAAAGGGATAAC ((((((....)))..)))	-10.2 kcal/mol	36.5 °C
GTTCCCGAAAGGGCAAC ((((((....))).)))	-14.7 kcal/mol	40.4 °C
GTTCCGGGAAACCAGAAC ((((.((....)).))))	-31.7 kcal/mol	38.7 °C
GTTCCGGGAAACCGGAAC (((((((....)))))))	-30.1 kcal/mol	68.7 °C
GTTCCGGGAAACCGGGAC ((.((((....)))).))	-35.5 kcal/mol	57.4 °C
GTTCCGGGAAACTGGGAC ((.((.(....).)).))	-28.2 kcal/mol	41.4 °C
GTTCCTCGAAAGAGAAC (((.(((....))))))	-24.1 kcal/mol	36.3 °C
GTTCCTGGAAACAGGGAC ((.((((....)))).))	-35.1 kcal/mol	50.8 °C
GTTCGACGAAAGTCTAAC (((.(((....))).)))	-24.8 kcal/mol	42.5 °C
GTTCGAGCGAAAGCTAAC (((..(((....))))))	-7.3 kcal/mol	24.6 °C
GTTCGAGGAAACTCAAAC (((.(((....))).)))	-13.8 kcal/mol	31 °C
GTTCGAGGAAACTCGGAC ((.((((....)))).))	-40.9 kcal/mol	51.3 °C
GTTCGCCCGAAAGGGAAC (((..(((....))))))	-13.9 kcal/mol	35.9 °C
GTTCGCCGAAAGGCTAAC (((.(((....))).)))	-19.6 kcal/mol	44.7 °C
GTTCGCGAAAGCGCAAC ((((((....))).)))	-13.9 kcal/mol	45.6 °C
GTTCGCGAAAGCGCTAAC ((((((....)))..)))	-9.92 kcal/mol	25.1 °C

Sequence	folding enthalpy [1]	Tm [2]
GTTCGCGAAAGCGGAAC ((((((....))).)))	-17.6 kcal/mol	54.4 °C
GTTCGCGAAAGCGTGAAC ((((((....)))..)))	-13 kcal/mol	40.5 °C
GTTCGCGAAAGCGTTAAC ((((((....)))..)))	-10.9 kcal/mol	27.8 °C
GTTCGCGGAAACGCGAGC (.(((((....))))).)	-15.7 kcal/mol	59.2 °C
GTTCGCGGAAACGCGGAC ((.((((....)))).))	-26.6 kcal/mol	60.7 °C
GTTCGGCGAAAGCCAAAC (((.(((....))).)))	-15.5 kcal/mol	46.5 °C
GTTCGGGGAAACTCGAAC (((((.(....).)))))	-30.8 kcal/mol	51.3 °C
GTTCGTGGAAACATGGAC ((.(.((....)).).))	-16.1 kcal/mol	34.7 °C
GTTCTACGAAAGTAAAC (((.(((....))))))	-10.8 kcal/mol	27.6 °C
GTTCTAGGAAACTAGAGC (.(((((....))))).)	-24.7 kcal/mol	35.6 °C
GTTCTCCGAAAGGACAAC (((.(((....))).)))	-15.6 kcal/mol	30 °C
GTTCTCGAAAGAGAGAAC ((((((....)))..)))	-25.1 kcal/mol	46.4 °C
GTTCTCGAAAGAGCAAC ((((((....))).)))	-17 kcal/mol	32.7 °C
GTTCTCGAAAGAGGTAAC ((((((....)))..)))	-8.25 kcal/mol	22.7 °C
GTTCTCGGAAACGAGAGC (.(((((....))))).)	-27.5 kcal/mol	48.2 °C
GTTCTCTCGAAAGAGAAC (((..(((....))))))	-34.5 kcal/mol	51.1 °C
GTTCTGAAAAGAAC (((((....)))))	-27.5 kcal/mol	47 °C
GTTCTGCGAAAGCATAAC (((.(((....))).)))	-25 kcal/mol	43.7 °C
GTTCTGGCGAAAGCCAAC (((..(((....))))))	-7.18 kcal/mol	19.8 °C
GTTCTGGGAAACCAGAGC (.(((((....))))).)	-24.2 kcal/mol	46.3 °C
GTTCTGGGAAACTAGAGC (.(((.(....).))).)	-8.92 kcal/mol	24.9 °C
GTTCTTCCGAAAGGAAAC (((..(((....))))))	-13.6 kcal/mol	27.5 °C
